Measurements from ChEMBL document CHEMBL1146064, “Design, synthesis, and biological evaluation of semicarbazide-sensitive amine oxidase (SSAO) inhibitors with anti-inflammatory activity” (J Med Chem, 2006).

Legend:
[1] = target: T1, Amine oxidase [copper-containing] 3 (Rattus norvegicus, UniProt O08590); test: Inhibition of SSAO in rat lung
T1 sequence (O08590 whole entry): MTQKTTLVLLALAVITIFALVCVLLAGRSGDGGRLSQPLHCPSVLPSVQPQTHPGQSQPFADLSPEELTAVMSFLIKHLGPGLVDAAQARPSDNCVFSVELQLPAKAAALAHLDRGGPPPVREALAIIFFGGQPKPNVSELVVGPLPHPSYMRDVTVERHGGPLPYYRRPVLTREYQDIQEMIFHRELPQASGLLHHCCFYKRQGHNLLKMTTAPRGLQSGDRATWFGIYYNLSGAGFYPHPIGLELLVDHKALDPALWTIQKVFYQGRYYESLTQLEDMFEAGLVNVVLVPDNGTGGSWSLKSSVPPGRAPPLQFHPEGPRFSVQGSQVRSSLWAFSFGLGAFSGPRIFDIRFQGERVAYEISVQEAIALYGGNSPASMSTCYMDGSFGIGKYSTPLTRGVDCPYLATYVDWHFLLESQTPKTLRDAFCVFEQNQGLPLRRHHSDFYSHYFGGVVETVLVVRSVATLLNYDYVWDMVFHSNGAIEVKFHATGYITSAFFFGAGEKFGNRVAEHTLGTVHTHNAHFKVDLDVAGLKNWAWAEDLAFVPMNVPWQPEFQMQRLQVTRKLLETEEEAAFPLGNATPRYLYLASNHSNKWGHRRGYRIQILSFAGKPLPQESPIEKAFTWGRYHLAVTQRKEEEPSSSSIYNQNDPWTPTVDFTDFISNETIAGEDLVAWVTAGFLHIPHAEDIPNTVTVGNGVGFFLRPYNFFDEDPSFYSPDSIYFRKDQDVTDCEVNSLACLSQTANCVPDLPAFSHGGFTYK
Procedure, shortened: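 Enzyme source is a rat lung homogenate: tissue homogenized 1:20 (w/v) in 10 mM potassium phosphate pH 7.8, then spun at 10000g for 10 min at 4 °C. Reaction stopped with citric acid, toluene/ethyl acetate extract counted by scintillation. IC50 taken from background-corrected dose-response curves (10^-3 to 10^-10 M).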

[2] = target: T2, Amine oxidase [flavin-containing] A (Homo sapiens, UniProt P21397); test: Inhibition of recombinant human MAO-A
T2 sequence (P21397 whole entry): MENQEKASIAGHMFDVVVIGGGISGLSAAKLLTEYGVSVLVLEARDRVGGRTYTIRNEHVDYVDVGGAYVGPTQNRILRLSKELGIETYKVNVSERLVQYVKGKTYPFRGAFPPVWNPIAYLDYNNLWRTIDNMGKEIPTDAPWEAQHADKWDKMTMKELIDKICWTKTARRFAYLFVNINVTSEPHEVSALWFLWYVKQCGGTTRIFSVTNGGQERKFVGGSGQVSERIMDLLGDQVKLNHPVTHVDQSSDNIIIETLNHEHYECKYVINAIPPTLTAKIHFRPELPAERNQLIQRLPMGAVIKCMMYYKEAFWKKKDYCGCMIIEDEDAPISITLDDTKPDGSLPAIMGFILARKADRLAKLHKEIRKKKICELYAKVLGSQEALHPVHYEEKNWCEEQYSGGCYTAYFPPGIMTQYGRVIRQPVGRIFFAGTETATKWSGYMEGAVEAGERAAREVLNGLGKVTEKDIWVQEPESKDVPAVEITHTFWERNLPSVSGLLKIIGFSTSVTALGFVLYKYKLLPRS
Procedure, shortened: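 Recombinant human MAO-A measured with a coupled colorimetric assay. IC50 fitted from inhibition curves over 10^-3 to 10^-10 M inhibitor.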

[3] = target: T3, Amine oxidase [flavin-containing] B (Homo sapiens, UniProt P27338); test: Inhibition of recombinant human MAO-B
T3 sequence (P27338 whole entry): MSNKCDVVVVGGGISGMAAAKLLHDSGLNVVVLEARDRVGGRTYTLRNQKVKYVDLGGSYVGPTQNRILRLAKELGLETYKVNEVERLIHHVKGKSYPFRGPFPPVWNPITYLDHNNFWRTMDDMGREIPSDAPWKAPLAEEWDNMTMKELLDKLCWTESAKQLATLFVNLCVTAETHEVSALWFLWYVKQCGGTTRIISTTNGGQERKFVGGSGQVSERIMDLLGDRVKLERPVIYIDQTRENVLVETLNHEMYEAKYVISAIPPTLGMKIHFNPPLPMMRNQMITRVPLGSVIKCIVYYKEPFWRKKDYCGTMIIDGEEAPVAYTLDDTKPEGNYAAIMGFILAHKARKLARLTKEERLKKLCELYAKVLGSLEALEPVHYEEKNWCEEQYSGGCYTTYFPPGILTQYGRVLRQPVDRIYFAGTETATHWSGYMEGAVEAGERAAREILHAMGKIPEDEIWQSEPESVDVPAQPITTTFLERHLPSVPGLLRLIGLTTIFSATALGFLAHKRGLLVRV

[4] = Tmax in Sprague-Dawley rat at 5 mg/kg, po; type: ADME, organism-based; set-up: dose 5 mg/kg, route oral; conditions: in vivo
Procedure, shortened: (§1)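 Single oral dose of 5.0 mg/kg given to cannulated female Sprague Dawley rats, then plasma concentrations followed over time. Parameters come from noncompartmental analysis and are reported as mean ± SD (n = 3).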

[5] = AUC (infinity) in Sprague-Dawley rat at 5 mg/kg, po; type: ADME, organism-based; set-up: time infinity, dose 5 mg/kg, route oral; conditions: plasma; procedure, shortened: as §1
[6] = Cmax in Sprague-Dawley rat at 5 mg/kg, po; type: ADME, organism-based; set-up: dose 5 mg/kg, route oral; conditions: in vivo; procedure, shortened: as §1
[7] = AUC in Sprague-Dawley rat at 5 mg/kg, po; type: ADME, organism-based; set-up: dose 5 mg/kg, route oral; conditions: plasma; procedure, shortened: as §1
[8] = Half life in Sprague-Dawley rat at 5 mg/kg, po; type: ADME, organism-based; set-up: dose 5 mg/kg, route oral; conditions: in vivo; procedure, shortened: as §1

Structure (SMILES): C=C(CNNC)c1ccc(F)cc1
- IC50 [1]: 1.7 nM

Structure (SMILES): C=C(CNNC(C)C)c1ccc(F)cc1
- IC50 [1]: > 1000 nM

Structure (SMILES): C=C(CNNCC)c1ccc(F)cc1
- IC50 [1]: 2.3 nM

Structure (SMILES): C=C(CN(C)N)c1ccc(F)cc1
- IC50 [1]: 240 nM

Structure (SMILES): C=C(CNNCc1ccccc1)c1ccc(F)cc1
- IC50 [1]: > 1000 nM

Structure (SMILES): C=C(CNN)c1ccccc1C
- IC50 [1]: 4 nM
- IC50 [2]: 2000 nM
- IC50 [3]: 90000 nM

Structure (SMILES): C=C(CNN)c1ccc(F)cc1
- IC50 [1]: 6.1 nM
- IC50 [2]: 6000 nM

Structure (SMILES): C=C(CN(N)CC)c1ccc(F)cc1
- IC50 [1]: 630 nM

Structure (SMILES): C=C(CNN)c1ccccc1.Cl
- IC50 [1]: 2 nM
- Tmax [4]: 0.5 h
- AUC(0-inf) [5]: 3310 ng·h/mL
- Cmax [6]: 366 ng/mL
- IC50 [2]: 1300 nM
- IC50 [3]: 71000 nM
- AUC [7]: 1340 ng·h/mL
- half-life [8]: 11.3 h

Structure (SMILES): NNC/C(=C/F)c1ccccc1
- IC50 [1]: 5 nM

Structure (SMILES): C=C(CNN)c1ccc(Cl)cc1
- IC50 [1]: 3 nM

Structure (SMILES): C=C(CN(N)Cc1ccccc1)c1ccc(F)cc1
- IC50 [1]: > 1000 nM

Structure (SMILES): C=C(CN(N)C(C)C)c1ccc(F)cc1
- IC50 [1]: 420 nM
